Results pooled from the literature.
Lines come from different studies, so protocols differ.
Target: Dual specificity protein kinase CLK2 (CLK2, Homo sapiens, UniProt P49760)

SMILES | read-out | mode | technique | concentration | endpoint | result
CC(=O)Nc1c(C(C)=O)c(=O)n(C)c2nc(-c3ccc(Cl)cc3Cl)c(-c3ccc(Cl)cc3)cc12 | cell-free assay | – | competition with immobilised ligand | 1 µM | remaining binding | 100%
Nc1nc(Nc2ccc(S(N)(=O)=O)cc2)sc1C(=O)c1ccccc1[N+](=O)[O-] | enzyme activity | inhibitor | – | 0.1 µM | inhibition | 60 to 66%
COc1cc(Nc2cnc(C#N)c(O[C@H](C)CN(C)C)n2)ncc1-c1cnn(C)c1 | enzyme activity | inhibitor | radiometric | 1 µM | remaining activity | 95%
CC(C)CC(=O)N1CCc2nc(-c3ccc(Br)cc3)nc(N(C)Cc3ccccc3)c2C1 | cell-free assay | – | competition with immobilised ligand | 0.1 µM | remaining binding | 100%
O=C(Nc1cnn(-c2csc(C(=O)NC3COC3)c2)c1)Nc1c(F)cccc1Cl | enzyme activity | inhibitor | – | 5 µM | remaining activity | 109%
O=C1Nc2ccc(Cl)cc2C1=Cc1cc(Cl)c(O)c(Cl)c1 | cell-free assay | – | – | 0.5 µM | remaining signal | 95.5%
Cn1c(=O)n(-c2ccc(C(C)(C)C#N)cc2)c2c3cc(-c4cnc5ccccc5c4)ccc3ncc21 | enzyme activity | inhibitor | – | 10 µM | remaining activity | 53%
COc1ccc2c(O[C@@H]3C[C@H]4C(=O)N[C@]5(C(=O)O)CC5/C=C\CCCCC[C@H](NC(=O)OC5CCCC5)C(=O)N4C3)cc(-c3csc(NC(=O)C(C)C)n3)nc2c1C (stereo partly drawn) | cell-free assay | – | competition with immobilised ligand | 1 µM | remaining binding | 100%
COc1cc2ncnc(Nc3ccc(F)c(Cl)c3)c2cc1OCCCN1CCOCC1 | cell-free assay | – | – | 0.5 µM | remaining signal | 94.8%
COc1cc(/C=C/C(=O)CC(=O)/C=C/c2ccc(O)c(OC)c2)ccc1O | enzyme activity | inhibitor | – | 1 µM | activity vs control | 48%
CCCOc1ccc([C@@H]2[C@@H](C(=O)O)[C@H](c3ccc4c(c3)OCO4)CN2CC(=O)Nc2c(CC)cccc2CC)cc1 | cell-free assay | – | competition with immobilised ligand | 1 µM | remaining binding | 100%
Cn1cnc(Br)c1C1=CN(c2ncnc3[nH]cnc23)CCS1 | enzyme activity | inhibitor | radiometric | 50 nM | inhibition | 46.1%
CS(=O)(=O)N1CCCC(NC(=O)[C@H](CCC2CCCCC2)NC(=O)c2ccc(CNC(=O)c3cnc4ccccn34)cc2)C1 (stereo partly drawn) | cell-free assay | – | competition with immobilised ligand | 0.1 µM | remaining binding | 98%
Clc1ccc(Nc2nnc(Cc3ccncc3)c3ccccc23)cc1 | cell-free assay | – | – | 0.5 µM | remaining signal | 87.6%
Cc1cnc(NC2CCOCC2)nc1-n1cnc(C(=O)NC(CN)c2cc(F)cc(Cl)c2)c1 (stereo not drawn) | enzyme activity | inhibitor | radiometric | 1 µM | remaining activity | 78%
Cc1ccc(NC(=O)c2ccc(C)c(C(F)(F)F)c2)cc1C#Cc1nn(C2CCC(O)CC2)c2ncnc(N)c12 (stereo not drawn) | cell-free assay | – | – | 10 µM | remaining signal | 47%
CN1CC(Oc2cnc(C#N)cc2-c2ccn3nc(NC(=O)C4CC4)cc3c2)C1 | enzyme activity | inhibitor | – | 1 µM | inhibition | 1%
Cn1c2c(c3ccc(Cl)c(Cl)c31)C(C#N)C1(CCCCC1)NC2=O (racemic) | thermal stability | – | DSF | 10 µM | ΔTm | 2.1 °C

SMILES | read-out | mode | technique | concentration | endpoint | result
Cc1cc(NC(=O)c2cccc3cc(-c4cccc5[nH]nc(N)c45)ccc23)ccc1F | enzyme activity | inhibitor | – | 0.1 µM | activity vs control | 95%
CC(C)(C)c1nc2c(s1)c1nc(N)ncc1c1ccc(NS(=O)(=O)c3c(F)cccc3F)c(F)c12 | enzyme activity | inhibitor | radiometric | 1 µM | remaining activity | 90%
CC1(C)NC(=O)c2[nH]c3c(Cl)c(Cl)ccc3c2C1C#N (stereo not drawn) | thermal stability | – | DSF | 10 µM | ΔTm | 2.7 °C
O=C(NCc1ncc(C(F)(F)F)cc1Cl)c1ccc2c(c1)C1(CCS(=O)(=O)CC1)[C@H](C1CC1)N2S(=O)(=O)c1ccc(F)cc1 | cell-free assay | – | competition with immobilised ligand | 1 µM | remaining binding | 100%
O=C(CSc1nc2nccnc2c(=O)n1CCc1ccccc1)Nc1nccs1 | enzyme activity | inhibitor | – | 10 µM | inhibition | 15%
c1ccc(CNc2nc(N3CCOc4ccccc43)nc3c2CCCC3)cc1 | target engagement in cells | inhibitor | chemoproteomics | 20 mM | inhibition | -5.9%
COc1cccc(CNC(=O)c2nc3scc(COCc4ccc(C(=O)O)cc4)c3c(=O)[nH]2)c1 | cell-free assay | – | competition with immobilised ligand | 1 µM | remaining binding | 92.4%
CN(C)C1CCN(CC#Cc2nn(C3CCCC3)c3nc(NCc4ccccc4)ncc23)C1 (stereo not drawn) | enzyme activity | inhibitor | FRET | 0.1 µM | inhibition | 8%
Cn1c2c(Cl)c(Cl)ccc2c2cc(N)[nH]c(=O)c21 | thermal stability | – | DSF | 10 µM | ΔTm | 1.3 °C
COc1cc2ncnc(Nc3ccc(Oc4ccccc4)c(C)c3C)c2cc1OC | enzyme activity | inhibitor | – | 1 µM | inhibition | 3%
CCOCCn1cc(C(=O)Nc2ccc(-n3nc(-c4cccnc4)cc3C(F)(F)F)cn2)ccc1=O | cell-free assay | – | competition with immobilised ligand | 1 µM | remaining binding | 86%
COc1cccc2c(NCc3ccccc3)nc(-n3c(N)nc4ccccc43)nc12 | target engagement in cells | inhibitor | chemoproteomics | 20 mM | inhibition | -12.9%
FC(F)(F)Oc1cccc(-c2cnc3ccc(-c4ccncc4)nn23)c1 | enzyme activity | inhibitor | radiometric | 1 µM | activity vs control | 0.675%
CC(C)(O)[C@H]1CC[C@H](Nc2ccc3ncc(-c4cccc(C(F)(F)F)c4)n3n2)CC1 | enzyme activity | inhibitor | – | 1 µM | remaining activity | 15.8%
CCN1CCC2(CC1)NC(=O)c1c(c3ccc(Cl)c(Cl)c3n1C)C2C#N (racemic) | thermal stability | – | DSF | 10 µM | ΔTm | 1.4 °C
Oc1cccc(-c2nc(N3CCOCC3)c3oc4ncccc4c3n2)c1 | enzyme activity | inhibitor | – | 10 µM | remaining activity | 25%
CN1CCC2(CC1)NC(=O)c1c(c3ccc(Cl)c(Cl)c3n1C)C2C#N (racemic) | thermal stability | – | DSF | 10 µM | ΔTm | 1.9 °C
N#CCCc1ccc2c(c1)-c1[nH]c3ccc([N+](=O)[O-])cc3c1CC(=O)N2 | cell-free assay | – | – | 0.5 µM | remaining signal | 104%
